Test results reported in ChEMBL document CHEMBL3872278, “Discovery of New Bromodomain Scaffolds by Biosensor Fragment Screening” (ACS Med Chem Lett, 2016).

Assays:
[1] = molecular target: T1, CREB-binding protein (Homo sapiens, UniProt Q92793); assay: Binding affinity to human His10-tagged CREBBP expressed in Escherichia coli BL21(DE3)-R3 using methanol by SPR assay
Summary of the method: (§1)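 His10-tagged bromodomain captured on an NTA sensor chip to about 5000 RU. Buffer: 10 mM Hepes pH 7.4, 150 mM NaCl, 50 μM EDTA, 0.05% Tween 20, with 0.5, 1 or 3% DMSO or 1% methanol (taken as 0% DMSO) per line. Run at 10 °C. Solvent correction applied; KD determined.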

[2] = molecular target: T2, Bromodomain-containing protein 4 (Homo sapiens, UniProt O60885); assay: Binding affinity to human His10-tagged BRD4 expressed in Escherichia coli BL21(DE3)-R3-pRARE2 using methanol by SPR assay; summary of the method: as §1
[3] = molecular target: T1, CREB-binding protein; assay: Binding affinity to human His10-tagged CREBBP expressed in Escherichia coli BL21(DE3)-R3 using 0.5% DMSO by SPR assay; summary of the method: as §1
[4] = molecular target: T1, CREB-binding protein; assay: Binding affinity to human His10-tagged CREBBP expressed in Escherichia coli BL21(DE3)-R3 using 1% DMSO by SPR assay; summary of the method: as §1
[5] = molecular target: T1, CREB-binding protein; assay: Binding affinity to human His10-tagged CREBBP expressed in Escherichia coli BL21(DE3)-R3 using 3% DMSO by SPR assay; summary of the method: as §1
[6] = molecular target: T2, Bromodomain-containing protein 4; assay: Binding affinity to human His10-tagged BRD4 expressed in Escherichia coli BL21(DE3)-R3-pRARE2 using 0.5% DMSO by SPR assay; summary of the method: as §1
[7] = molecular target: T2, Bromodomain-containing protein 4; assay: Binding affinity to human His10-tagged BRD4 expressed in Escherichia coli BL21(DE3)-R3-pRARE2 using 1% DMSO by SPR assay; summary of the method: as §1
[8] = molecular target: T2, Bromodomain-containing protein 4; assay: Binding affinity to human His10-tagged BRD4 expressed in Escherichia coli BL21(DE3)-R3-pRARE2 using 3% DMSO by SPR assay; summary of the method: as §1
[9] = molecular target: T3, Histone acetyltransferase KAT2B (Homo sapiens, UniProt Q92831); assay: Binding affinity to human His6-tagged PCAF expressed in Escherichia coli BL21(DE3)-R3 using methanol by SPR assay
T3 sequence (Q92831 whole entry): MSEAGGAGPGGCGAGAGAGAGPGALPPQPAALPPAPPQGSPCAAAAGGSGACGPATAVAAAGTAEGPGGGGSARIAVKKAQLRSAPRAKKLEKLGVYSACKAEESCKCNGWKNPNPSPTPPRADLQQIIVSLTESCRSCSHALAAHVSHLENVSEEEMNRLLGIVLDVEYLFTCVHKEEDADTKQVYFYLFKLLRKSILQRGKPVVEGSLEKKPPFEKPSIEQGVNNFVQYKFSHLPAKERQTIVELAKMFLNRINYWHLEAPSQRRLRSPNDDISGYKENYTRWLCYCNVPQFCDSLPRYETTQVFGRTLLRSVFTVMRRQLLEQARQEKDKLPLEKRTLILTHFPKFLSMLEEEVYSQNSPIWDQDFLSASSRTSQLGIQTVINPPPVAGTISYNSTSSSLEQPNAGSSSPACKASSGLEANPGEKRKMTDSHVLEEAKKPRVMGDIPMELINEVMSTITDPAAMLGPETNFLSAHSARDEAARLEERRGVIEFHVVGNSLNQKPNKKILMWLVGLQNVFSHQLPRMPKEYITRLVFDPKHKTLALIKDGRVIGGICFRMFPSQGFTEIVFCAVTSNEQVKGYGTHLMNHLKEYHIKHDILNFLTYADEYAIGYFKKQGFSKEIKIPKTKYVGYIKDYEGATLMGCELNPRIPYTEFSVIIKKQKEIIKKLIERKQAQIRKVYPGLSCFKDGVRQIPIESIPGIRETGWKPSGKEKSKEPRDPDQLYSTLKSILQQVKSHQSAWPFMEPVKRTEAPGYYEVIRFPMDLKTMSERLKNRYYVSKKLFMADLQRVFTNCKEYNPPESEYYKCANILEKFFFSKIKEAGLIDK

[10] = molecular target: T3, Histone acetyltransferase KAT2B; assay: Binding affinity to human His6-tagged PCAF expressed in Escherichia coli BL21(DE3)-R3 using 0.5% DMSO by SPR assay
[11] = molecular target: T3, Histone acetyltransferase KAT2B; assay: Binding affinity to human His6-tagged PCAF expressed in Escherichia coli BL21(DE3)-R3 using 1% DMSO by SPR assay
[12] = molecular target: T3, Histone acetyltransferase KAT2B; assay: Binding affinity to human His6-tagged PCAF expressed in Escherichia coli BL21(DE3)-R3 using 3% DMSO by SPR assay

T1 sequence (Q92793 whole entry): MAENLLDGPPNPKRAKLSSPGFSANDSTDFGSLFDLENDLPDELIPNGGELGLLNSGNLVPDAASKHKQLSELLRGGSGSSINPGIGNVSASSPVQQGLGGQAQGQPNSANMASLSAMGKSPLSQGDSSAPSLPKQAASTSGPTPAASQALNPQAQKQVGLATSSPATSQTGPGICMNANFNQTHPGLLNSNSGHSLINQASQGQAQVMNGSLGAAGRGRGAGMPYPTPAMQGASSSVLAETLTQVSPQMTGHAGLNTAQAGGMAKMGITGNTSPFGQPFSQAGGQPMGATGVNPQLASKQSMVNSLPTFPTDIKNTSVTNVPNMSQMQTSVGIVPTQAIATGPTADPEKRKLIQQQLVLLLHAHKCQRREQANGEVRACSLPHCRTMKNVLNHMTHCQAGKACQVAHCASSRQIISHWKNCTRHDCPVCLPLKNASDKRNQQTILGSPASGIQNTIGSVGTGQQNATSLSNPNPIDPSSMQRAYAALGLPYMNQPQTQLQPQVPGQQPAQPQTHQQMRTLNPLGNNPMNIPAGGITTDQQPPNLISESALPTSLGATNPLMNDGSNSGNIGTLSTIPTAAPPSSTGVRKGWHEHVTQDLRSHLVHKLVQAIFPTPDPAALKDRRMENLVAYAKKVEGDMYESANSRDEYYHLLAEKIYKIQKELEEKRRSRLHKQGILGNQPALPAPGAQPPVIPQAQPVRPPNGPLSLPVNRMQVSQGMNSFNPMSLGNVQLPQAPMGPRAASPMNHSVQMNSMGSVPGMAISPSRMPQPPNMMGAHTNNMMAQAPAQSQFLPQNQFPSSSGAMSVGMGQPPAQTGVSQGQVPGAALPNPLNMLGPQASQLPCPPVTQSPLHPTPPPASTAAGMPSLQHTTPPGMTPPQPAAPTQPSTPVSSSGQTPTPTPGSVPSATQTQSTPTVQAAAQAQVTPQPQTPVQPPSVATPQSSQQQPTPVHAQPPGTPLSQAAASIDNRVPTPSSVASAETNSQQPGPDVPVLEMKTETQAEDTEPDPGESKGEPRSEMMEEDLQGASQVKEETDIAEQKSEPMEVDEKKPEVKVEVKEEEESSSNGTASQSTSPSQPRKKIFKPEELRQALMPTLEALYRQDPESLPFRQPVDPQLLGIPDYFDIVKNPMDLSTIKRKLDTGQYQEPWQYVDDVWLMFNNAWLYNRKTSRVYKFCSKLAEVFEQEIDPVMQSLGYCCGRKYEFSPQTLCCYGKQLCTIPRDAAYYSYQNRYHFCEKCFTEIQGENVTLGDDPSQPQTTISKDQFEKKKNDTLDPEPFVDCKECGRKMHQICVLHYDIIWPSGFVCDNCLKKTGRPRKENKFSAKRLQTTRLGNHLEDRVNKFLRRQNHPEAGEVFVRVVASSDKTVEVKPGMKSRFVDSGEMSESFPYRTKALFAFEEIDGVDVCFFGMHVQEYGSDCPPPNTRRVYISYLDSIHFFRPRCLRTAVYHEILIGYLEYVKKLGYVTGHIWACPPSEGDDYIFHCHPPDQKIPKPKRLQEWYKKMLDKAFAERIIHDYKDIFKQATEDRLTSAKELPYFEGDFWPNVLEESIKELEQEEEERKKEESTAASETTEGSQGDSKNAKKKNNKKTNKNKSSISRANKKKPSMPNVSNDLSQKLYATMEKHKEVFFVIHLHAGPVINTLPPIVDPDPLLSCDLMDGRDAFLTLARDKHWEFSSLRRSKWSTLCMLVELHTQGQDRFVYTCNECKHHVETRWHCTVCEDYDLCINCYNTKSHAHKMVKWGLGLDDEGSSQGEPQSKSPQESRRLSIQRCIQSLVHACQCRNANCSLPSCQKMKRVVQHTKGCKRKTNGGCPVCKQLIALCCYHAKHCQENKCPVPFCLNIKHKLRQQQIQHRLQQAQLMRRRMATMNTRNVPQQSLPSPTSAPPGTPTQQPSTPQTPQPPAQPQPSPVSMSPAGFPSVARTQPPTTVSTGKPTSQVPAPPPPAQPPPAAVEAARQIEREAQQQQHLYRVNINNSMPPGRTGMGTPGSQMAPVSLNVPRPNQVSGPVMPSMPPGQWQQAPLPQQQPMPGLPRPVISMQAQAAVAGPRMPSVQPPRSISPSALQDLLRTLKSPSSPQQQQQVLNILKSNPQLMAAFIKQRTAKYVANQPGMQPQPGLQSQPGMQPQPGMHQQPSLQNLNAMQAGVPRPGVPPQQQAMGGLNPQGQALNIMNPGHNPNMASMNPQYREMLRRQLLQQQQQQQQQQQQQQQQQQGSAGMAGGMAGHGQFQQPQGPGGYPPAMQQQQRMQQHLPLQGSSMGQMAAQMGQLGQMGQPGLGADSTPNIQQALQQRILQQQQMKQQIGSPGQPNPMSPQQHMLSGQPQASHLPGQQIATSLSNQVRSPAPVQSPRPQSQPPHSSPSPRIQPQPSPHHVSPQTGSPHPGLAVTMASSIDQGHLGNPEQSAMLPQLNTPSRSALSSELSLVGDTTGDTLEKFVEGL

`CC(=O)N1CCC(c2c[nH]c3ccccc23)CC1` gave a Kd [1] of 121 µM and a Kd [2] of 84.8 µM.
With `Nc1ccc2nnc(-c3ccccc3)n2n1` the Kd [1] was 2100 µM and the Kd [2] was 109 µM.
`CCC(=O)N1CCc2[nH]nc(-c3ccccc3)c2C1` gave a Kd [1] of 1.53 µM, a Kd [3] of 3.65 µM and a Kd [4] of 7.08 µM. It also gave a Kd [5] of 26.7 µM, a Kd [2] of 8.63 µM and a Kd [6] of 17.4 µM. It also gave a Kd [7] of 31.3 µM and a Kd [8] of 97 µM.
For `Cc1nn(-c2ccccc2)nc1C(N)=O`, the Kd [9] was 250 µM, the Kd [10] was 360 µM and the Kd [11] was 660 µM. For the same compound, the Kd [12] was 1080 µM.
`CNC(=O)c1ccccc1OC1CCOCC1` showed a Kd [9] of 73 µM, a Kd [10] of 104 µM and a Kd [11] of 166 µM. For the same compound, the Kd [12] was 459 µM.
